# Measurements reported in ChEMBL document CHEMBL4765349, “Design, synthesis and biological evaluation of novel N-sulfonylamidine-based derivatives as c-Met inhibitors via Cu-catalyzed three-component reaction” (Eur J Med Chem, 2020).
# Key:
# MDA-MB-231 = test: Cytotoxicity against human MDA-MB-231 cells assessed as inhibition of cell proliferation measured after 72 hrs by MTT assay; assay type: functional, cell-based; conditions: MDA-MB-231, 72 h
# MKN-45 = test: Cytotoxicity against human MKN-45 cells assessed as inhibition of cell proliferation measured after 72 hrs by MTT assay; assay type: functional, cell-based; conditions: MKN-45, 72 h
# HT-29 = test: cells; conditions: Homo sapiens, HT-29, 72 h
# A549 [1] = test: cells; conditions: Homo sapiens, A549, 72 h
# A549 [2] = test: Induction of apoptosis in human A549 cells assessed as late apoptosis at 1 uM measured after 12 hrs by Annexin V-FITC/ Propidium iodide stain based flow cytometry assay relative to control; assay type: functional
# How it was run: (§1)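 Cells double-stained with FITC-annexin V and propidium iodide, then flow cytometry gave the percentages of early and late apoptotic cells.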
# A549 [3] = test: Induction of apoptosis in human A549 cells assessed as early apoptosis at 1 uM measured after 12 hrs by Annexin V-FITC/ Propidium iodide stain based flow cytometry assay relative to control; assay type: functional; how it was run: as §1
IC50 (HT-29),IC50 (A549 [1]),Structure (SMILES),IC50 (MDA-MB-231),IC50 (MKN-45),Activity (A549 [2]),Activity (A549 [3])
4.12 µM,3.76 µM,COc1cc2nccc(Oc3ccc(N/C(C)=N/S(=O)(=O)Cc4ccc(F)cc4)cc3F)c2cc1OC,7.65 µM,4.55 µM,–,–
16.5 µM,14.3 µM,COc1cc2nccc(Oc3ccc(N/C(Cc4ccsc4)=N\S(=O)(=O)Cc4ccccc4)cc3F)c2cc1OC,23.8 µM,–,–,–
5.18 µM,4.6 µM,CCCCC/C(=N\S(=O)(=O)Cc1ccc(F)cc1)Nc1ccc(Oc2ccnc3cc(OC)c(OC)cc23)c(F)c1,9.04 µM,5.54 µM,–,–
14.5 µM,12.2 µM,COc1cc2nccc(Oc3ccc(N/C(CC4CCCCC4)=N\S(=O)(=O)Cc4ccccc4)cc3F)c2cc1OC,20.4 µM,16.3 µM,–,–
–,–,COc1cc2c(Oc3ccc(NC(=O)C4(C(=O)Nc5ccc(F)cc5)CC4)cc3F)ccnc2cc1OCCCN1CCOCC1 [FORETINIB],–,–,22.9%,11.25%
8.02 µM,7.54 µM,COCC/C(=N\S(=O)(=O)Cc1cccc(C)c1)Nc1ccc(Oc2ccnc3cc(OC)c(OC)cc23)c(F)c1,13.1 µM,9.15 µM,–,–
0.55 µM,0.38 µM,COCC/C(=N\S(=O)(=O)Cc1ccc(Cl)cc1)Nc1ccc(Oc2ccnc3cc(OCCCN4CCC(C)CC4)c(OC)cc23)c(F)c1,1.56 µM,0.76 µM,–,–
30.5 µM,27.1 µM,CCCCC/C(=N\S(=O)(=O)Cc1ccccc1)Nc1ccc(Oc2ncnc3cc(OC)c(OC)cc23)c(F)c1,–,–,–,–
3.16 µM,2.85 µM,COCC/C(=N\S(=O)(=O)Cc1ccccc1F)Nc1ccc(Oc2ccnc3cc(OC)c(OC)cc23)c(F)c1,5.67 µM,3.26 µM,–,–
22.1 µM,18.6 µM,CCCCC/C(=N\S(=O)(=O)Cc1ccc(F)cc1)Nc1ccc(Oc2ncnc3cc(OC)c(OC)cc23)c(F)c1,31.8 µM,23.4 µM,–,–
11.2 µM,10.3 µM,CCCCC/C(=N\S(=O)(=O)Cc1ccc(F)cc1)Nc1ccc(Oc2ncnc3ccsc23)c(F)c1,16.8 µM,12.5 µM,–,–
11.2 µM,10.1 µM,COc1cc2nccc(Oc3ccc(N/C(Cc4ccsc4)=N\S(=O)(=O)Cc4ccc(F)cc4)cc3F)c2cc1OC,19.5 µM,11.9 µM,–,–
2.85 µM,2.56 µM,CCCCOc1cc2nccc(Oc3ccc(N/C(CCOC)=N/S(=O)(=O)Cc4ccc(Cl)cc4)cc3F)c2cc1OC,5.46 µM,3.05 µM,–,–
8.74 µM,8.02 µM,COCC/C(=N\S(=O)(=O)Cc1ccc(C)cc1)Nc1ccc(Oc2ccnc3cc(OC)c(OC)cc23)c(F)c1,13.7 µM,9.75 µM,–,–
4.05 µM,3.53 µM,CCCCOc1cc2nccc(Oc3ccc(N/C(CCOC)=N/S(=O)(=O)Cc4ccc(Cl)c(Cl)c4)cc3F)c2cc1OC,7.19 µM,4.36 µM,–,–
0.91 µM,0.62 µM,COCC/C(=N\S(=O)(=O)Cc1ccc(Cl)cc1)Nc1ccc(Oc2ccnc3cc(OC)c(OC)cc23)c(F)c1,2.32 µM,1.05 µM,–,–
0.59 µM,0.47 µM,COCC/C(=N\S(=O)(=O)Cc1ccc(Cl)c(Cl)c1)Nc1ccc(Oc2ccnc3cc(OCCCN4CCOCC4)c(OC)cc23)c(F)c1,1.04 µM,0.72 µM,–,–
8.03 µM,7.14 µM,COCC/C(=N\S(=O)(=O)Cc1ccc(Br)cc1)Nc1ccc(Oc2ccnc3cc(OC)c(OC)cc23)c(F)c1,12.1 µM,11.3 µM,–,–
0.74 µM,0.61 µM,COCC/C(=N\S(=O)(=O)Cc1ccc(Cl)c(Cl)c1)Nc1ccc(Oc2ccnc3cc(OCCCN4CCN(C)CC4)c(OC)cc23)c(F)c1,1.35 µM,0.82 µM,–,–
18.6 µM,17.3 µM,CCCCC/C(=N\S(=O)(=O)Cc1ccccc1)Nc1ccc(Oc2ncnc3ccsc23)c(F)c1,25.6 µM,21.9 µM,–,–

IC50 (HT-29),IC50 (A549 [1]),Structure (SMILES),IC50 (MDA-MB-231),IC50 (MKN-45),Activity (A549 [2]),Activity (A549 [3])
20.6 µM,18.1 µM,COc1cc2nccc(Oc3ccc(N/C(Cc4cccnc4)=N\S(=O)(=O)Cc4ccccc4)cc3F)c2cc1OC,28.3 µM,22.9 µM,–,–
0.88 µM,0.72 µM,COCC/C(=N\S(=O)(=O)Cc1ccc(Cl)c(Cl)c1)Nc1ccc(Oc2ccnc3cc(OCCCN4CCC(C)CC4)c(OC)cc23)c(F)c1,1.98 µM,1.15 µM,–,–
3.52 µM,3.14 µM,COCC/C(=N\S(=O)(=O)Cc1ccccc1)Nc1ccc(Oc2ccnc3cc(OC)c(OC)cc23)c(F)c1,6.64 µM,4.05 µM,–,–
7.06 µM,6.23 µM,CCCCC/C(=N\S(=O)(=O)Cc1ccc(F)cc1)Nc1ccc(Oc2ccnc3ccsc23)c(F)c1,14.6 µM,9.17 µM,–,–
10.3 µM,9.43 µM,COc1cc2nccc(Oc3ccc(N/C(CC4CCCCC4)=N\S(=O)(=O)Cc4ccc(F)cc4)cc3F)c2cc1OC,19.7 µM,15.2 µM,–,–
5.85 µM,5.16 µM,COc1cc2nccc(Oc3ccc(N/C(C)=N/S(=O)(=O)Cc4ccccc4)cc3F)c2cc1OC,9.29 µM,5.99 µM,–,–
1.68 µM,1.42 µM,COCC/C(=N\S(=O)(=O)Cc1ccc(F)cc1)Nc1ccc(Oc2ccnc3cc(OC)c(OC)cc23)c(F)c1,4.24 µM,2.15 µM,–,–
0.88 µM,0.71 µM,COCC/C(=N\S(=O)(=O)Cc1ccc(Cl)c(Cl)c1)Nc1ccc(Oc2ccnc3cc(OC)c(OC)cc23)c(F)c1,3.32 µM,1.16 µM,–,–
4.85 µM,4.15 µM,COCC/C(=N\S(=O)(=O)Cc1ccccc1C)Nc1ccc(Oc2ccnc3cc(OC)c(OC)cc23)c(F)c1,8.19 µM,5.16 µM,–,–
23.7 µM,20.4 µM,COc1cc2nccc(Oc3ccc(N/C(Cc4ccccc4)=N\S(=O)(=O)Cc4ccc(F)cc4)cc3F)c2cc1OC,32.5 µM,–,–,–
2.47 µM,2.14 µM,COCC/C(=N\S(=O)(=O)Cc1cccc(F)c1)Nc1ccc(Oc2ccnc3cc(OC)c(OC)cc23)c(F)c1,5.34 µM,3.52 µM,–,–
0.36 µM,0.32 µM,COCC/C(=N\S(=O)(=O)Cc1ccc(Cl)cc1)Nc1ccc(Oc2ccnc3cc(OCCCN4CCN(C)CC4)c(OC)cc23)c(F)c1,1.24 µM,0.61 µM,–,–
13.2 µM,11.3 µM,COCC/C(=N\S(=O)(=O)Cc1ccc(C(F)(F)F)cc1)Nc1ccc(Oc2ccnc3cc(OC)c(OC)cc23)c(F)c1,20.4 µM,15.3 µM,–,–
32.6 µM,28.4 µM,COc1cc2nccc(Oc3ccc(N/C(Cc4ccccc4)=N\S(=O)(=O)Cc4ccccc4)cc3F)c2cc1OC,–,26.3 µM,–,–
9.63 µM,8.68 µM,CCCCC/C(=N\S(=O)(=O)Cc1ccccc1)Nc1ccc(Oc2ccnc3ccsc23)c(F)c1,15.3 µM,11.5 µM,–,–
0.41 µM,0.35 µM,COCC/C(=N\S(=O)(=O)Cc1ccc(Cl)cc1)Nc1ccc(Oc2ccnc3cc(OCCCN4CCCCC4)c(OC)cc23)c(F)c1,1.12 µM,0.65 µM,–,–
0.78 µM,0.67 µM,COCC/C(=N\S(=O)(=O)Cc1ccc(Cl)c(Cl)c1)Nc1ccc(Oc2ccnc3cc(OCCCN4CCCCC4)c(OC)cc23)c(F)c1,0.93 µM,0.88 µM,–,–
8.26 µM,7.55 µM,CCCCC/C(=N\S(=O)(=O)Cc1ccccc1)Nc1ccc(Oc2ccnc3cc(OC)c(OC)cc23)c(F)c1,12.8 µM,9.28 µM,–,–
15.5 µM,13.2 µM,COc1cc2nccc(Oc3ccc(N/C(Cc4cccnc4)=N\S(=O)(=O)Cc4ccc(F)cc4)cc3F)c2cc1OC,22.3 µM,18.6 µM,–,–
